ChEMBL document CHEMBL1151223, “Antimycotic spirostanol saponins from Solanum hispidum leaves and their structure-activity relationships” (2004)
In brackets after ≈: the same amount, converted by molar mass.

Tests used:
Trichophyton rubrum = experiment: Antimycotic activity against Trichophyton rubrum ATCC 28188 after 72 hrs; type: functional; conditions: ATCC 28188, 72 h
Summary of the method: (§1)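 Agar dilution MIC on Sabouraud glucose agar; the filamentous fungi were maintained on potato dextrose agar at 27 °C. DMSO stocks were diluted 2-fold and added to the medium: pure compounds 400-3.125 µg/mL, extracts 10-1.25 mg/mL, references 128-1 µg/mL; final DMSO at most 2%. A hemocytometer-counted spore inoculum was loop-applied to the agar surface, and plates were incubated at 29 °C for 72 h. MIC was the lowest concentration with no visible growth; run in triplicate.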

Candida albicans [1] = experiment: Antimycotic activity against Candida albicans ATCC 10231 after 24 hrs; conditions: ATCC 10231, 24 h
[2] = test system: Trichophyton mentagrophytes; experiment: Antimycotic activity against Trichophyton mentagrophytes ATCC 28185 after 72 hrs; type: functional; conditions: ATCC 28185, 72 h; summary of the method: as §1
Aspergillus niger = experiment: Antimycotic activity against Aspergillus niger ATCC 10335 after 48 hrs; conditions: ATCC 10335, 48 h
Candida albicans [3] = experiment: Antimycotic activity against Candida albicans ATCC 10231 after 48 hrs; type: functional

C[C@@H]1CC[C@@]2(OC1)O[C@H]1C[C@H]3[C@@H]4C[C@H](O[C@@H]5O[C@H](C)[C@@H](O)[C@H](O[C@@H]6O[C@H](C)[C@@H](O)[C@H](O)[C@@H]6O)[C@H]5O)[C@H]5C[C@@H](O)CC[C@]5(C)[C@H]4CC[C@]3(C)[C@H]1[C@@H]2C
MIC (Trichophyton rubrum): 50 µg/mL (≈ 69 µM)
MIC (Candida albicans [1]): 200 µg/mL (≈ 276 µM)
MIC [2]: 200 µg/mL (≈ 276 µM)
MIC (Aspergillus niger): 400 µg/mL (≈ 552 µM)

C[C@@H]1CC[C@@]2(OC1)O[C@H]1C[C@H]3[C@@H]4C[C@H](O[C@@H]5O[C@H](C)[C@@H](O)[C@H](O[C@@H]6OC[C@@H](O)[C@H](O)[C@H]6O)[C@H]5O)[C@H]5C[C@@H](O)CC[C@]5(C)[C@H]4CC[C@]3(C)[C@H]1[C@@H]2C
MIC (Trichophyton rubrum): 12.5 µg/mL (≈ 17.6 µM)
MIC (Candida albicans [1]): 200 µg/mL (≈ 281 µM)
MIC [2]: 12.5 µg/mL (≈ 17.6 µM)
MIC (Aspergillus niger): 100 µg/mL (≈ 141 µM)

C[C@@H]1CC[C@@]2(OC1)O[C@H]1C[C@H]3[C@@H]4C[C@H](O[C@@H]5OC[C@@H](O)[C@H](O)[C@H]5O)[C@H]5C[C@@H](O)CC[C@]5(C)[C@H]4CC[C@]3(C)[C@H]1[C@@H]2C
MIC (Trichophyton rubrum): 100 µg/mL (≈ 177 µM)
MIC (Candida albicans [1]): 200 µg/mL (≈ 354 µM)
MIC [2]: 100 µg/mL (≈ 177 µM)
MIC (Aspergillus niger): > 400 µg/mL

C[C@@H]1CC[C@@]2(OC1)O[C@H]1C[C@H]3[C@@H]4C[C@H](O[C@@H]5O[C@H](C)[C@@H](O)[C@H](O)[C@H]5O)[C@H]5C[C@@H](O)CC[C@]5(C)[C@H]4CC[C@]3(C)[C@H]1[C@@H]2C
MIC (Trichophyton rubrum): 50 µg/mL (≈ 86.4 µM)
MIC (Candida albicans [1]): 200 µg/mL (≈ 346 µM)
MIC [2]: 25 µg/mL (≈ 43.2 µM)
MIC (Aspergillus niger): > 400 µg/mL

C[C@H]1CC[C@@]2(OC1)O[C@H]1C[C@H]3[C@@H]4C[C@H](O[C@@H]5O[C@H](C)[C@@H](O)[C@H](O)[C@H]5O)[C@H]5C[C@@H](O)CC[C@]5(C)[C@H]4CC[C@]3(C)[C@H]1[C@@H]2C
MIC (Trichophyton rubrum): 50 µg/mL (≈ 86.4 µM)
MIC (Candida albicans [1]): > 400 µg/mL
MIC [2]: 25 µg/mL (≈ 43.2 µM)
MIC (Aspergillus niger): > 400 µg/mL

C[C@@H]1CO[C@@]2(O[C@H]3C[C@H]4[C@@H]5C[C@H](O[C@@H]6O[C@H](C)[C@@H](O)[C@H](O[C@@H]7OC[C@@H](O)[C@H](O)[C@H]7O)[C@H]6O)[C@H]6C[C@@H](O)CC[C@]6(C)[C@H]5CC[C@]4(C)[C@H]3[C@@H]2C)[C@@H](O)C1
MIC (Trichophyton rubrum): 25 µg/mL (≈ 34.4 µM)
MIC (Candida albicans [1]): > 400 µg/mL
MIC [2]: 25 µg/mL (≈ 34.4 µM)
MIC (Aspergillus niger): > 400 µg/mL

C[C@H]1CO[C@@]2(O[C@H]3C[C@H]4[C@@H]5C[C@H](O[C@@H]6O[C@H](C)[C@@H](O)[C@H](O[C@@H]7O[C@H](C)[C@@H](O)[C@H](O)[C@@H]7O)[C@H]6O)[C@H]6C[C@@H](O)CC[C@]6(C)[C@H]5CC[C@]4(C)[C@H]3[C@@H]2C)[C@@H](O)C1
MIC (Trichophyton rubrum): 200 µg/mL (≈ 270 µM)
MIC (Candida albicans [1]): 200 µg/mL (≈ 270 µM)
MIC [2]: 200 µg/mL (≈ 270 µM)
MIC (Aspergillus niger): 200 µg/mL (≈ 270 µM)

C[C@@H]1CO[C@@]2(O[C@H]3C[C@H]4[C@@H]5C[C@H](O[C@@H]6O[C@H](C)[C@@H](O)[C@H](O[C@@H]7OC[C@@H](O)[C@H](O)[C@H]7O)[C@H]6O)[C@H]6C[C@@H](O)CC[C@]6(C)[C@H]5CC[C@]4(C)[C@H]3[C@@H]2C)[C@H](O)C1
MIC (Trichophyton rubrum): 100 µg/mL (≈ 138 µM)
MIC (Candida albicans [1]): > 400 µg/mL
MIC [2]: 100 µg/mL (≈ 138 µM)
MIC (Aspergillus niger): > 400 µg/mL

NYSTATIN
MIC (Candida albicans [3]): 8 µg/mL

Clc1ccc(COC(Cn2ccnc2)c2ccc(Cl)cc2Cl)c(Cl)c1 (stereo not given) [MICONAZOLE]
MIC (Trichophyton rubrum): 4 µg/mL (≈ 9.61 µM)
MIC [2]: 4 µg/mL (≈ 9.61 µM)
MIC (Aspergillus niger): 8 µg/mL (≈ 19.2 µM)

C[C@H]1CC[C@@]2(OC1)O[C@H]1C[C@H]3[C@@H]4C[C@H](O[C@@H]5O[C@H](C)[C@@H](O)[C@H](O[C@@H]6OC[C@@H](O)[C@H](O)[C@H]6O)[C@H]5O)[C@H]5C[C@@H](O)CC[C@]5(C)[C@H]4CC[C@]3(C)[C@H]1[C@@H]2C
MIC (Trichophyton rubrum): 25 µg/mL (≈ 35.2 µM)
MIC (Candida albicans [1]): > 400 µg/mL
MIC [2]: 25 µg/mL (≈ 35.2 µM)
MIC (Aspergillus niger): > 400 µg/mL
